Data from ChEMBL document CHEMBL1138220, “Synthesis and characterization of a novel liver-targeted prodrug of cytosine-1-beta-D-arabinofuranoside monophosphate for the treatment of hepatocellular carcinoma” (J Med Chem, 2006).
In brackets after ≈: the same amount, converted by molar mass.

Assays:
[1] = Aqueous solubility in phosphate buffer at pH 7.4; type: physicochemical
Summary of the method: (§1)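 Each prodrug was dissolved at 10 mg/mL (pyridyl prodrugs at 200 mg/mL) in 100 mM citrate buffer pH 4.0 or 100 mM phosphate pH 7.4. Samples were sonicated 20 min, held ~10 min at room temperature, filtered through 0.45 µm, diluted 1:100 or 1:10000 in DMSO, then quantified by C18 HPLC (acetonitrile gradient, 40 °C, 270 nm).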

Bone marrow = experiment: Distribution of araCTP in Swiss Webster mouse bone marrow at 100 mg/kg, ip measured as AUC (0-4h); type: ADME, organism-based; set-up: time < 5 hr, dose 100 mg/kg, route intraperitoneal; settings: in vivo, 5 h
Summary of the method: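 Male Swiss Webster mice were given i.p. prodrug at a molar equivalent of 100 mg/kg araC. Bone marrow cell pellets collected up to 4 h were extracted with 12 volumes of 3% PCA, centrifuged 10 min and neutralized to pH 7-8 with KOH/KHCO₃. AraCTP was expressed as AUC 0-4 h; the lower limit of quantitation was 3 nmol·h/g.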

Liver [2] = experiment: Ratio of AUC for araCTP level in liver to bone marrow of Swiss Webster mouse; type: functional
[3] = Stability in phosphate buffer at pH 7.4 at 37 degC at 100 uM after 24 hrs; type: physicochemical; settings: for remaining at 24 h, 100 µM: phosphate buffer, pH 7.4, read-out: Stability
Summary of the method: (§2)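 Prodrug at 100 µM in 10 mM phosphate buffer pH 7.4, held at 37 °C. Intact prodrug was quantified by C18 HPLC at 270 nm and expressed as % remaining at 24 h or 72 h.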

Liver [4] = experiment: Distribution of araCTP in Swiss Webster mouse liver at 100 mg/kg, ip measured as AUC (0-4h); type: ADME, organism-based; set-up: time < 5 hr, dose 100 mg/kg, route intraperitoneal; settings: in vivo, 5 h
Summary of the method: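 Nonfasted male Swiss Webster mice were dosed i.p. at a molar equivalent of 100 mg/kg araC. Livers were taken at set times up to 4 h, snap-frozen, homogenized in 3 volumes of 10% PCA, centrifuged and neutralized with KOH/KHCO₃. AraCTP was measured and reported as AUC 0-4 h (nmol·h/g).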

Liver [5] = experiment: Ratio of AUC for araCTP level in liver to plasma of Swiss Webster mouse; type: functional
[6] = Stability in phosphate buffer at pH 7.4 at 37 degC at 100 uM after 72 hrs; type: physicochemical; settings: for remaining at 72 h, 100 µM: phosphate buffer, pH 7.4, read-out: Stability; summary of the method: as §2
[7] = Aqueous solubility in citrate buffer at pH 4; type: physicochemical; summary of the method: as §1
[8] = phosphate buffer, read-out: Solubility
[9] = citrate buffer, read-out: Solubility

Structure (SMILES)	solubility [1, 8] [µg/mL]	AUC (Bone marrow) [nmol/g]	Ratio AUC (Liver [2])	remaining at 24 h, 100 µM [3] [%]	AUC (Liver [4]) [nmol·h/g]	Ratio AUC (Liver [5])	remaining at 72 h, 100 µM [6] [%]	solubility [7, 9] [µg/mL]	solubility ([1]; buffer) [µg/mL]	Stability ([3]; buffer, pH 7.4, 24 h, 100 µM, 24 h) [%]	Stability ([6]; buffer, pH 7.4, 72 h, 100 µM, 72 h) [%]	solubility ([7]; buffer) [µg/mL]
Nc1ccn([C@@H]2O[C@H](COP3(=O)OCC[C@@H](c4ccncc4)O3)[C@@H](O)[C@@H]2O)c(=O)n1 (some centres not stated)	7100 (≈ 16.1 mM)	< 12	>12	> 99	148.8	19.6	> 95	23900 (≈ 54.3 mM)				
Nc1ccn([C@@H]2O[C@H](COP3(=O)OCC[C@H](c4ccc(Br)cc4)O3)[C@@H](O)[C@@H]2O)c(=O)n1 (some centres not stated)				9			4					
Nc1ccn([C@@H]2O[C@H](COP3(=O)OCC[C@H](c4ccc(Cl)cc4)O3)[C@@H](O)[C@@H]2O)c(=O)n1 (some centres not stated)				5			4					
Nc1ccn([C@@H]2O[C@H](COP3(=O)OCC[C@H](c4cccc(Cl)c4)O3)[C@@H](O)[C@@H]2O)c(=O)n1 (some centres not stated)	1700 (≈ 3.59 mM)			63			21	3700 (≈ 7.81 mM)				
Nc1ccn([C@@H]2O[C@H](COP3(=O)OCC[C@H](c4ccc(F)c(Cl)c4)O3)[C@@H](O)[C@@H]2O)c(=O)n1 (some centres not stated)	3200 (≈ 6.51 mM)			74			52	6700 (≈ 13.6 mM)				
Nc1ccn([C@@H]2O[C@H](COP3(=O)OCC[C@H](c4cc(Cl)cc(Cl)c4)O3)[C@@H](O)[C@@H]2O)c(=O)n1 (some centres not stated)	500 (≈ 0.984 mM)			82			76	1100 (≈ 2.16 mM)				
Nc1ccn([C@@H]2O[C@H](COP3(=O)OCC[C@H](c4cccnc4)O3)[C@@H](O)[C@@H]2O)c(=O)n1 (some centres not stated)	176000 (≈ 400 mM)			99			83	172000 (≈ 391 mM)				
COC(=O)c1cccc([C@H]2CCOP(=O)(OC[C@H]3O[C@@H](n4ccc(N)nc4=O)[C@@H](O)[C@@H]3O)O2)c1 (some centres not stated)	7200 (≈ 14.5 mM)			60			23	10300 (≈ 20.7 mM)				
COC(=O)c1ccc([C@H]2CCOP(=O)(OC[C@H]3O[C@@H](n4ccc(N)nc4=O)[C@@H](O)[C@@H]3O)O2)cc1 (some centres not stated)	5700 (≈ 11.5 mM)			84			61	7400 (≈ 14.9 mM)				
Nc1ccn([C@@H]2O[C@H](COP3(=O)OCC[C@H](c4ccncc4)O3)[C@@H](O)[C@@H]2O)c(=O)n1 (stereo in doubt; 10i)									> 200000	92	90	> 200000
Nc1ccn([C@@H]2O[C@H](COP3(=O)OCC[C@H](c4ccncc4)O3)[C@@H](O)[C@@H]2O)c(=O)n1 (stereo in doubt; 19R)		< 12	>7	> 99	68	19.4	> 97		16700 (≈ 37.9 mM)			37900 (≈ 86.1 mM)
Nc1ccn([C@@H]2O[C@H](CO)[C@@H](O)[C@@H]2O)c(=O)n1 [CYTARABINE]		46	<0.42		< 19.2	<0.16						
